ChEMBL document CHEMBL5724801, “EUbOPEN Chemogenomics Library - Multiplex” (2024)
Where “and” joins values, the source holds several entries; their conditions need not be identical. Identical values can stand only once.

Tested on: HEK-293T
Assay: Multiplex assay against HEK293T
Format: toxicity, cell-based
Settings: human
Procedure, shortened: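 Tubulin, mitochondrial-mass and membrane-permeability phenotypes are per cents of healthy-nucleus cells. Cells were gated by CellPathfinder machine learning into Hoechst high-intensity objects or normal cells, normal cells into healthy, pyknosed or fragmented nuclei, and pyknosed cells into mitotic or apoptotic. Before that, live cells stained at seeding with Hoechst33342, BioTracker Green Microtubule Cytoskeleton Dye, MitoTracker Red and Annexin V Alexa Fluor 680 were imaged on a CQ1 microscope at 37°C and 5% CO2 after compound addition.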

[1] = 12 h, 1 µM, compound concentration 1 uM
[2] = 12 h, 10 µM, compound concentration 10 uM
[3] = 24 h, 1 µM, compound concentration 1 uM
[4] = 24 h, 10 µM, compound concentration 10 uM
[5] = 48 h, 1 µM, compound concentration 1 uM
[6] = 48 h, 10 µM, compound concentration 10 uM

SMILES: COC(=O)C1=C(C)NC(C)=C(C(=O)OC(C)C)C1c1cccc2nonc12 (centres undefined) [ISRADIPINE]
- Population Apoptotic (%) [1]: 14.42% and 4.72%
- Population Fragmented Nuclei (%) [1]: 2.79% and 5.84%
- Population Hoechst High Intensity Objects (%) [1]: 0%
- Population Membrane Permeable-Phenotype (%) [1]: 0%
- Population Mitochondria Different-Phenotype (%) [1]: 37.14% and 47.83%
- Population Mitotic Cells (%) [1]: 85.58% and 95.28%
- Population Normal (%) [1]: 100%
- Population Pyknosed Nuclei (%) [1]: 32.2% and 77.37%
- Total Cell Count [1]: 323 and 137
- Population Apoptotic (%) [2]: 3.97% and 9.29%
- Population Fragmented Nuclei (%) [2]: 0.97% and 1.28%
- Population Hoechst High Intensity Objects (%) [2]: 0.32% and 0%
- Population Membrane Permeable-Phenotype (%) [2]: 0.65% and 0%
- Population Mitochondria Different-Phenotype (%) [2]: 39.61% and 35.71%
- Population Mitotic Cells (%) [2]: 96.03% and 90.71%
- Population Normal (%) [2]: 99.68% and 100%
- Population Pyknosed Nuclei (%) [2]: 49.03% and 89.74%
- Total Cell Count [2]: 309 and 156
- Population Apoptotic (%) [3]: 10.81% and 2.08%
- Population Fragmented Nuclei (%) [3]: 3.28% and 3.47%
- Population Healthy Nuclei (%) [3]: 76.5% and 41.04%
- Population Hoechst High Intensity Objects (%) [3]: 0% and 1.14%
- Population Membrane Permeable-Phenotype (%) [3]: 2.62% and 1.41%
- Population Mitochondria Different-Phenotype (%) [3]: 16.9% and 15.49%
- Population Mitotic Cells (%) [3]: 89.19% and 97.92%
- Population Normal (%) [3]: 100% and 98.86%
- Population Pyknosed Nuclei (%) [3]: 20.22% and 55.49%
- Population Tubulin-Different-Phenotype (%) [3]: 7.62% and 1.41%
- Population Apoptotic (%) [4]: 14.52% and 14.29%
- Population Fragmented Nuclei (%) [4]: 1% and 1.72%
- Population Hoechst High Intensity Objects (%) [4]: 0.5% and 0%
- Population Membrane Permeable-Phenotype (%) [4]: 1.48% and 0%
- Population Mitochondria Different-Phenotype (%) [4]: 27.68% and 22.58%
- Population Mitotic Cells (%) [4]: 85.48% and 85.71%
- Population Normal (%) [4]: 99.5% and 100%
- Population Pyknosed Nuclei (%) [4]: 31.08% and 80.46%
- Population Tubulin-Different-Phenotype (%) [4]: 40.59% and 25.81%
- Total Cell Count [4]: 401 and 174
- Population Apoptotic (%) [5]: 8.94% and 17.46%
- Population Fragmented Nuclei (%) [5]: 4.71% and 1.73%
- Population Healthy Nuclei (%) [5]: 86.76% and 76.47%
- Population Hoechst High Intensity Objects (%) [5]: 0% and 1.03%
- Population Membrane Permeable-Phenotype (%) [5]: 5.91% and 5.88%
- Population Mitochondria Different-Phenotype (%) [5]: 13.5% and 15.84%
- Population Mitotic Cells (%) [5]: 91.06% and 82.54%
- Population Normal (%) [5]: 100% and 98.97%
- Population Pyknosed Nuclei (%) [5]: 8.52% and 21.8%
- Population Apoptotic (%) [6]: 9.09% and 15.38%
- Population Fragmented Nuclei (%) [6]: 2.12% and 2.49%
- Population Healthy Nuclei (%) [6]: 83.92% and 48.96%
- Population Hoechst High Intensity Objects (%) [6]: 0.14% and 0%
- Population Membrane Permeable-Phenotype (%) [6]: 6.22% and 3.39%
- Population Mitochondria Different-Phenotype (%) [6]: 41.85% and 34.75%
- Population Mitotic Cells (%) [6]: 90.91% and 84.62%
- Population Normal (%) [6]: 99.86% and 100%
- Total Cell Count [6]: 710 and 241

SMILES: O=C(O)CCC/C=C\CC1C(O)CC(O)C1/C=C/C(O)COc1cccc(Cl)c1 (centres undefined) [CLOPROSTENOL]
- Population Apoptotic (%) [1]: 31% and 40%
- Population Fragmented Nuclei (%) [1]: 7% and 6%
- Population Healthy Nuclei (%) [1]: 81% and 80%
- Population Hoechst High Intensity Objects (%) [1]: 9% and 7%
- Population Membrane Permeable-Phenotype (%) [1]: 0%
- Population Mitochondria Different-Phenotype (%) [1]: 44% and 56%
- Population Mitotic Cells (%) [1]: 68% and 59%
- Population Normal (%) [1]: 90% and 92%
- Population Pyknosed Nuclei (%) [1]: 10% and 13%
- Population Tubulin-Different-Phenotype (%) [1]: 35% and 23%
- Total Cell Count [1]: 458 and 341
- Population Apoptotic (%) [2]: 45% and 51%
- Population Fragmented Nuclei (%) [2]: 7% and 8%
- Population Healthy Nuclei (%) [2]: 77%
- Population Hoechst High Intensity Objects (%) [2]: 6% and 13%
- Population Membrane Permeable-Phenotype (%) [2]: 0%
- Population Mitochondria Different-Phenotype (%) [2]: 63% and 68%
- Population Mitotic Cells (%) [2]: 54% and 48%
- Population Normal (%) [2]: 93% and 86%
- Population Pyknosed Nuclei (%) [2]: 14%
- Population Tubulin-Different-Phenotype (%) [2]: 41% and 37%
- Total Cell Count [2]: 395 and 357
- Population Apoptotic (%) [3]: 22% and 34%
- Population Fragmented Nuclei (%) [3]: 11% and 7%
- Population Healthy Nuclei (%) [3]: 76% and 83%
- Population Hoechst High Intensity Objects (%) [3]: 7% and 5%
- Population Membrane Permeable-Phenotype (%) [3]: 1% and 0%
- Population Mitochondria Different-Phenotype (%) [3]: 25% and 37%
- Population Mitotic Cells (%) [3]: 77% and 65%
- Population Normal (%) [3]: 92% and 94%
- Population Pyknosed Nuclei (%) [3]: 11% and 9%
- Population Tubulin-Different-Phenotype (%) [3]: 28% and 16%
- Total Cell Count [3]: 612 and 477
- Population Apoptotic (%) [4]: 46%
- Population Fragmented Nuclei (%) [4]: 10% and 12%
- Population Healthy Nuclei (%) [4]: 78%
- Population Hoechst High Intensity Objects (%) [4]: 7% and 11%
- Population Membrane Permeable-Phenotype (%) [4]: 0%
- Population Mitochondria Different-Phenotype (%) [4]: 46% and 55%
- Population Mitotic Cells (%) [4]: 54% and 53%
- Population Normal (%) [4]: 92% and 88%
- Population Pyknosed Nuclei (%) [4]: 10% and 9%
- Population Tubulin-Different-Phenotype (%) [4]: 35% and 31%
- Total Cell Count [4]: 490 and 483
- Population Apoptotic (%) [5]: 20% and 28%
- Population Fragmented Nuclei (%) [5]: 15% and 13%
- Population Healthy Nuclei (%) [5]: 77% and 81%
- Population Hoechst High Intensity Objects (%) [5]: 4% and 5%
- Population Membrane Permeable-Phenotype (%) [5]: 1%
- Population Mitochondria Different-Phenotype (%) [5]: 15% and 20%
- Population Mitotic Cells (%) [5]: 79% and 71%
- Population Normal (%) [5]: 95% and 94%
- Population Pyknosed Nuclei (%) [5]: 6% and 5%
- Population Tubulin-Different-Phenotype (%) [5]: 15% and 11%
- Total Cell Count [5]: 956 and 703
- Population Apoptotic (%) [6]: 33% and 25%
- Population Fragmented Nuclei (%) [6]: 16% and 18%
- Population Healthy Nuclei (%) [6]: 76% and 75%
- Population Hoechst High Intensity Objects (%) [6]: 7% and 6%
- Population Membrane Permeable-Phenotype (%) [6]: 0% and 1%
- Population Mitochondria Different-Phenotype (%) [6]: 32% and 25%
- Population Mitotic Cells (%) [6]: 66% and 74%
- Population Normal (%) [6]: 92% and 93%
- Population Pyknosed Nuclei (%) [6]: 6% and 5%
- Population Tubulin-Different-Phenotype (%) [6]: 18%
- Total Cell Count [6]: 659 and 731

SMILES: CC(C)(C)c1cc(C(C)(C)C)c(NC(=O)c2c[nH]c3ccccc3c2=O)cc1O [IVACAFTOR]
- Population Apoptotic (%) [1]: 10.06% and 8.26%
- Population Fragmented Nuclei (%) [1]: 0% and 2.11%
- Population Healthy Nuclei (%) [1]: 51.67% and 21.13%
- Population Hoechst High Intensity Objects (%) [1]: 0.3% and 0%
- Population Membrane Permeable-Phenotype (%) [1]: 0.59% and 0%
- Population Mitochondria Different-Phenotype (%) [1]: 31.76% and 13.33%
- Population Mitotic Cells (%) [1]: 89.94% and 91.74%
- Population Normal (%) [1]: 99.7% and 100%
- Population Pyknosed Nuclei (%) [1]: 48.33% and 76.76%
- Total Cell Count [1]: 330 and 142
- Population Apoptotic (%) [2]: 31.3% and 21.05%
- Population Fragmented Nuclei (%) [2]: 2.9% and 1.94%
- Population Hoechst High Intensity Objects (%) [2]: 0.72% and 0%
- Population Membrane Permeable-Phenotype (%) [2]: 0%
- Population Mitochondria Different-Phenotype (%) [2]: 27.01% and 57.89%
- Population Mitotic Cells (%) [2]: 68.7% and 78.95%
- Population Normal (%) [2]: 99.28% and 100%
- Population Pyknosed Nuclei (%) [2]: 47.46% and 85.81%
- Total Cell Count [2]: 278 and 155
- Population Apoptotic (%) [3]: 15.6% and 17.89%
- Population Fragmented Nuclei (%) [3]: 0.58% and 1.37%
- Population Healthy Nuclei (%) [3]: 78.42% and 33.56%
- Population Hoechst High Intensity Objects (%) [3]: 0%
- Population Membrane Permeable-Phenotype (%) [3]: 0.49% and 2.04%
- Population Mitochondria Different-Phenotype (%) [3]: 13.02% and 8.16%
- Population Mitotic Cells (%) [3]: 84.4% and 82.11%
- Population Normal (%) [3]: 100%
- Population Tubulin-Different-Phenotype (%) [3]: 7.13% and 10.2%
- Population Apoptotic (%) [4]: 52.29% and 35.25%
- Population Fragmented Nuclei (%) [4]: 2.77% and 2.63%
- Population Hoechst High Intensity Objects (%) [4]: 0.82% and 0%
- Population Membrane Permeable-Phenotype (%) [4]: 0% and 3.85%
- Population Mitotic Cells (%) [4]: 47.71% and 64.75%
- Population Normal (%) [4]: 99.18% and 100%
- Population Pyknosed Nuclei (%) [4]: 30.19% and 80.26%
- Population Tubulin-Different-Phenotype (%) [4]: 10.74% and 7.69%
- Total Cell Count [4]: 364 and 152
- Population Apoptotic (%) [5]: 8.49% and 16.88%
- Population Fragmented Nuclei (%) [5]: 2.06% and 0.56%
- Population Healthy Nuclei (%) [5]: 89.56% and 55.93%
- Population Hoechst High Intensity Objects (%) [5]: 0.24% and 0.56%
- Population Membrane Permeable-Phenotype (%) [5]: 3.45% and 1.01%
- Population Mitotic Cells (%) [5]: 91.51% and 83.12%
- Population Normal (%) [5]: 99.76% and 99.44%
- Population Apoptotic (%) [6]: 17.35% and 40.23%
- Population Fragmented Nuclei (%) [6]: 2.23% and 4%
- Population Healthy Nuclei (%) [6]: 84.89% and 46.29%
- Population Hoechst High Intensity Objects (%) [6]: 0.13% and 1.69%
- Population Membrane Permeable-Phenotype (%) [6]: 2.48% and 1.23%
- Population Mitochondria Different-Phenotype (%) [6]: 34.21% and 56.79%
- Population Mitotic Cells (%) [6]: 82.65% and 59.77%
- Population Normal (%) [6]: 99.87% and 98.31%
